ChEMBL document CHEMBL1126041, “Leukotriene B4 receptor antagonists: the LY255283 series of hydroxyacetophenones” (J Med Chem, 1992)

How the values were obtained:
[1] = biological target: Leukotriene B4 receptor 1 (Homo sapiens) (UniProt Q15722); assay: Inhibition of binding of [3H]LTB4 to the leukotriene B4 receptor of human peripheral neutrophils (PMN) at a concentration of 10 uM.
In short: (§1)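 Neutrophils isolated by Ficoll-Hypaque centrifugation, dextran 70 sedimentation and hypotonic lysis (≥90% neutrophils, ≥90% viable), 2 × 10^7 cells/mL in Hank's balanced salt solution with 0.1% ovalbumin. Compound in DMSO plus 2.65 nM [3H]LTB4 (stock), 10 min at 4 °C. Cells spun through dibutyl/dinonyl phthalate (7:2), pellet counted by scintillation. Triplicate incubations averaged. Reported as % inhibition of specific binding; nonspecific binding taken with >2000-fold excess unlabeled LTB4.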

[2] = biological target: Leukotriene B4 receptor 1 (Homo sapiens) (UniProt Q15722); assay: Inhibition of [3H]LTB4 binding to leukotriene B4 receptor from human peripheral neutrophils (PMN), at a concentration of 1 uM; in short: as §1
[3] = biological target: Leukotriene B4 receptor (Homo sapiens) (UniProt Q9NPC1+Q15722); assay: Inhibition of [3H]LTB4 binding to leukotriene B4 receptor of human peripheral neutrophils (PMN) at a concentration of 0.1 uM.; assay type: protein assay; in short: as §1
Chain of Leukotriene B4 receptor (Homo sapiens) (Q15722 whole entry, looked up): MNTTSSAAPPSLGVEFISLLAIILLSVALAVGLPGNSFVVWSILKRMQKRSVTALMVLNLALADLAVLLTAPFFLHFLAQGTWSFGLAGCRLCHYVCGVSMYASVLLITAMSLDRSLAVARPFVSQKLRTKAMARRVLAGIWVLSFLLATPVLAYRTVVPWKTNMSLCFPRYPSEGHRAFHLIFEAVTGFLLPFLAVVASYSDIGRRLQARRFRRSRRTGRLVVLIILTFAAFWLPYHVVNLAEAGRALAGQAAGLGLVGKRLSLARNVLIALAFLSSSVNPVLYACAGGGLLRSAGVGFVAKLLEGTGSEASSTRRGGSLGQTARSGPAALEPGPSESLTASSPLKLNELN
Chain of Leukotriene B4 receptor (Homo sapiens) (Q9NPC1 whole entry, looked up): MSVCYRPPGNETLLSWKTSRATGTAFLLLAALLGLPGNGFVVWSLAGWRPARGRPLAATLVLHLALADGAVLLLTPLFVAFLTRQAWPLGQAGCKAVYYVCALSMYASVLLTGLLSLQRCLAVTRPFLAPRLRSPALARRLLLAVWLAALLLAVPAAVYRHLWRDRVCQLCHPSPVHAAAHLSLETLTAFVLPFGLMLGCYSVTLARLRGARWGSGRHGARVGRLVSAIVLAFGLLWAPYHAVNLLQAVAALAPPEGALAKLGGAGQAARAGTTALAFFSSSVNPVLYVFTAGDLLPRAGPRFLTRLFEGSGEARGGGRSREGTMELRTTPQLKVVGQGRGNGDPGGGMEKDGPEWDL

Chain of Leukotriene B4 receptor 1 (Homo sapiens) (Q15722 whole entry): as the sequence (Q15722 whole entry, looked up) above

Row | SMILES | inhibition [1] [%] | inhibition [2] [%] | inhibition [3] [%]
1 | C=CCc1cc(C(C)=O)c(O)cc1OCCCCCCCCC#N | 86 | 50 | –
2 | CCc1cc(C(C)=O)c(O)cc1OCc1ccc(C#N)cc1 | 7 | 11 | 0
3 | CCc1cc(C(C)=O)c(O)cc1OCCCCCC[S+](C)[O-] (stereo not drawn) | 92 | 50 | –
4 | C=CCc1cc(C(C)=O)c(O)cc1OCCCCCC(C)(C)O | 98 | 60 | –
5 | C=CCc1cc(C(C)=O)c(O)cc1OCCCCCCC | 31 | 8 | –
6 | CCc1cc(C(C)=O)c(O)cc1OCCCCCC(C)(C)C(=O)O | 104 | 73 | 20
7 | C=CCc1cc(C(C)=O)c(O)cc1OCCCCO | 48 | 9 | –
8 | CCCc1cc(C(C)=O)c(O)cc1OCCCCC(=O)O | 11 | 0 | –
9 | C=CCc1cc(C(C)=O)c(O)cc1OCc1ccc(CC#N)cc1 | 30 | 17 | –
10 | CCc1cc(C(C)=O)c(O)cc1OCCCCC(C)(C)C#N | 79 | 30 | 5
11 | CC(=O)c1ccc(OCCCCC#N)cc1O | 0 | 0 | –
12 | CCc1cc(C(C)=O)c(O)cc1OCc1cccc(C#N)c1 | 58 | 61 | 18
13 | C=CCc1cc(C(C)=O)c(O)cc1OCCCC | 32 | 8 | –
14 | CCCc1cc(C(C)=O)c(O)cc1OCCCCCC(=O)O | 73 | 24 | –
15 | CCc1cc(C(C)=O)c(O)cc1OCCCCc1nnn[nH]1 | 49 | 19 | –
16 | CCc1cc(C(C)=O)c(O)cc1OCCCCCCC(=O)Nc1nn[nH]n1 | 101 | 83 | –
17 | CC(=O)c1cc(C(C)(C)C)c(OCCCCCC(C)(C)C#N)cc1O | 1 | 2 | –
18 | CCc1cc(C(C)=O)c(O)cc1OCCCCCCC(C)(C)C#N | 65 | 30 | 11
19 | C=CCc1cc(C(C)=O)c(O)cc1OCCCCCCC#N | 97 | 63 | –
20 | CCc1cc(C(C)=O)c(O)cc1OCc1ccc(C(=O)O)cc1 | 22 | 0 | –
21 | C=CCc1cc(C(C)=O)c(O)cc1OCCCCCC(N)=O | 88 | 37 | –
22 | C=CCc1cc(C(C)=O)c(OC)cc1OCCCCC#N | 13 | 8 | –

Row | SMILES | inhibition [1] [%] | inhibition [2] [%] | inhibition [3] [%]
23 | CCc1cc(C(C)=O)c(O)cc1OCCCCCCCC(C)(C)C#N | 66 | 29 | 6
24 | C=CCc1cc(C(C)=O)c(O)cc1OCCCC#N | 47 | 6 | –
25 | C=CCc1cc(C(C)=O)c(O)cc1OCCCCCCCCCCC#N | 50 | 14 | –
26 | C=CCc1cc(C(C)=O)c(O)cc1OCCCCCC(=O)N(C)C | 92 | 54 | –
27 | CCc1cc(C(C)=O)c(O)cc1OCCCCCCC(=O)O | 87 | 38 | –
28 | CCc1cc(C(C)=O)c(O)cc1OCCCCCC(C)(C)c1nnn(C)n1 | 95 | 66 | 16
29 | C=CCc1cc(C(C)=O)c(O)cc1OCc1ccccc1C#N | 47 | 6 | –
30 | CCCc1cc(C(C)=O)c(Cl)cc1OCCCCC#N | 35 | 13 | –
31 | CCc1cc(C(C)=O)c(O)cc1OCCCC(C)(C)c1nnn[nH]1 | 100 | 76 | 28
32 | C=CCc1cc(C(C)=O)c(O)cc1OCCCCC#N | 92 | 57 | –
33 | C=CCc1cc(C(C)=O)c(O)cc1OCCCCCC(C)=O | 98 | 58 | –
34 | CCc1cc(C(C)=O)c(O)cc1OCCCCCCC(C)(C)c1nnn[nH]1 | – | 67 | 13
35 | CCc1cc(C(C)=O)c(O)cc1OCCCCC#N | 92 | 57 | –
36 | CCc1cc(C(C)=O)c(O)cc1OCCCC(C)(C)C#N | 85 | 46 | 13
37 | C=CCc1cc(C(C)=O)c(O)cc1OCC#N | 20 | 2 | –
38 | C=CCc1cc(C(C)=O)c(O)cc1OCCCCC | 60 | 23 | –
39 | CCCc1c(OCCCCC#N)ccc(C(C)=O)c1O | 0 | 9 | –
40 | CCCc1cc(C(C)=O)c(O)cc1OCCCCC#N | 84 | 37 | –
41 | CCc1cc(C(C)=O)c(O)cc1OCCCCCCSC | 71 | 14 | –
42 | C=CCc1cc(C(C)=O)c(O)cc1OCc1cccc(CC#N)c1 | 16 | 0 | –
43 | CCCc1cc(C(C)=O)c(O)c(CCC)c1OCCCCC#N | 0 | 0 | –
44 | C=CCc1cc(C(C)=O)c(O)cc1OCCCCCC#N | 81 | 41 | –

Row | SMILES | inhibition [1] [%] | inhibition [2] [%] | inhibition [3] [%]
45 | CCCCCCc1cc(C(C)=O)c(O)cc1OCCCCC#N | 51 | 13 | –
46 | CC(=O)c1cc(C)c(OCCCCC#N)cc1O | 79 | 35 | –
47 | CC(=O)c1cc(C=O)c(OCCCCC#N)cc1O | 6 | 3 | –
48 | CC(=O)c1cc(C(C)=O)c(OCCCCC#N)cc1O | 8 | 0 | –
49 | CCc1cc(C(C)=O)c(O)c(C)c1OCCCCCC(C)(C)c1nnn[nH]1 | 42 | 9 | –
50 | CC(=O)c1cc(CC2CO2)c(OCCCCC#N)cc1O (stereo not drawn) | 62 | 24 | –
51 | CCc1cc(C(C)=O)c(O)cc1OCCCCCCc1nnn[nH]1 | 91 | 60 | –
52 | CCc1cc(C(C)=O)c(O)cc1Oc1cccc(C#N)c1 | 11 | 8 | –
53 | CCC1(c2ccc(N)cc2)CCC(=O)NC1=O (stereo not drawn) | 82 | 29 | –
54 | CCc1cc(C(C)=O)c(O)cc1OCCCC(C)(C)C(N)=O | 92 | 51 | 16
55 | C=CCCCCOc1cc(O)c(C(C)=O)cc1CC=C | 73 | 27 | –
56 | CCc1cc(C(C)=O)c(O)cc1OCCCCCC(C)(C)C#N | 85 | 53 | 17
57 | CCc1cc(C(C)=O)c(O)cc1OCCCCCC(C)(C)c1nnnn1C | 99 | 59 | 14
58 | COCc1cc(C(C)=O)c(O)cc1OCCCCCCC#N | 47 | 7 | –
59 | C=CCc1cc(C(C)=O)c(O)cc1OCCCCCC | 50 | 9 | –
60 | CCc1cc(C(C)=O)c(O)cc1OCCCCC(C)(C)c1nnn[nH]1 | – | 66 | 17
61 | CC(=O)c1cc(CO)c(OCCCCCCC#N)cc1O | 40 | 8 | –
62 | C#CCCCCOc1cc(O)c(C(C)=O)cc1CC=C | 74 | 29 | –
63 | C=CCc1cc(C(=O)c2ccccc2)c(O)cc1OCCCCC#N | 33 | 5 | –
64 | CCc1cc(C(C)=O)c(O)cc1OCCCC(C)(C)C(=O)O | 89 | 43 | 12
65 | CC(=O)c1cc(CC(C)O)c(OCCCCC#N)cc1O (stereo not drawn) | 10 | 6 | –
66 | CCc1cc(C(C)=O)c(O)cc1OCCCCCCC(=O)N(C)C | 100 | 61 | –

Row | SMILES | inhibition [1] [%] | inhibition [2] [%] | inhibition [3] [%]
67 | CCCc1cc(C(C)=O)c(O)cc1OCCCCN | 6 | 0 | –
68 | C=CCc1cc(C(C)=O)c(O)cc1OCCCCCCCC#N | 88 | 52 | –
69 | C=CCc1cc(C(C)=O)c(O)cc1OCc1ccc(C#N)cc1 | 22 | 28 | –
70 | CCc1cc(C(C)=O)c(O)cc1OCCCCCCC(=O)NC | 97 | 54 | –
71 | CCc1cc(C(C)=O)c(O)cc1OCCCCN(C)C | 4 | 3 | –
72 | CCc1cc(C(C)=O)c(O)cc1OCCCCCCC#N | 103 | 73 | –
73 | CCc1cc(C(C)=O)c(O)cc1OCCCCCCCC(C)(C)c1nnn[nH]1 | – | 96 | 49
74 | C=CCc1cc(C(=O)CCCCCCCCC)c(O)cc1OCCCCC#N | 10 | 7 | –
75 | CCCc1cc(C(C)=O)ccc1OCCCCC#N | 44 | 19 | –
76 | C=CCc1cc(C(=O)CC)c(O)cc1OCCCCC#N | 77 | 36 | –
77 | C=CCc1cc(C(C)=O)c(O)cc1OCCCCCC(=O)OC | 106 | 65 | –
78 | C=CCc1cc(C(C)=O)c(O)cc1OCCCCCC(=O)NO | 85 | 28 | –
79 | CCc1cc(C(C)=O)c(O)cc1OCCCCN1CCOCC1 | 32 | 9 | –
80 | CCc1cc(C(C)=O)c(O)cc1OCCCCCC(C)(C)c1nn[nH]n1 | 102 | 93 | 56
81 | CCc1cc(C(C)=O)c(O)cc1OCCCCCn1cncn1 | 82 | 30 | –
82 | CCCc1cc(C(C)=O)c(O)cc1OCCCCNC(C)=O | 71 | 23 | –
83 | CCCCCc1cc(C(C)=O)c(O)cc1OCCCCC#N | 31 | 14 | –
84 | C=CCc1ccc(O)cc1OCCCCC#N | 29 | 9 | –
85 | CCCCc1cc(C(C)=O)c(O)cc1OCCCCC#N | 41 | 13 | –
86 | CSCc1cc(C(C)=O)c(O)cc1OCCCCCCC#N | 97 | 64 | –
87 | CCc1cc(C(C)=O)c(O)cc1OCCCCCCS(C)(=O)=O | 99 | 62 | –
